Data set [1] concerns PBMC. As to the kind of experiment: Activation of human PBMC assessed as down-regulation of HLA-DR expression at 2 uM after 4 days by flow cytometry. The data set is classed as functional, cell-based. The gist of the method:
(§1)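 Fresh blood from healthy adult donors; PBMC isolated on Ficoll-Paque gradient (800 g, 30 min, room temperature), washed twice and cultured at 1.5 million cells/mL in RPMI 1640 with penicillin/streptomycin, 1 mM pyruvate and 10% heat-inactivated FCS. Sterile-filtered dendrimer was added at the final concentration. Monocytes were gated by morphology. The readout was HLA-DR (FITC) or CD14 (PE-Pc5) staining, given as the mfi ratio versus isotype control. Three donors were tested.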
(In general: Flow cytometry measures light scatter and fluorescence of single cells or particles in a stream.)

Data set [2] concerns PBMC. Description: Activation of human PBMC assessed as down-regulation of CD14 expression at 20 uM after 4 days by flow cytometry. The data set is classed as functional, cell-based. An outline of the steps: as §1
In data set [3] the test system is PBMC. As to the kind of experiment: Activation of human PBMC assessed as down-regulation of CD14 expression at 2 uM after 4 days by flow cytometry. It counts as functional, cell-based. An outline of the steps: as §1
The subject of data set [4] is PBMC. Description: Cytotoxicity against long-lasting cultures of human PBMC. The data set is classed as cell-based.
Data set [5] concerns PBMC. Description: Activation of human PBMC assessed as down-regulation of CD14 expression by flow cytometry. It counts as functional, cell-based. The gist of the method: as §1
Data set [6] deals with PBMC. Description: Activation of human PBMC assessed as down-regulation of HLA-DR expression at 20 uM after 4 days by flow cytometry. It counts as functional, cell-based. The gist of the method:
as §1

The test system of data set [7] is PBMC. As to the kind of experiment: Activation of human PBMC assessed as occurrence of bigger and granular monocytes by flow cytometry. The data set is classed as functional, cell-based. An outline of the steps: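 Donor PBMC were prepared on Ficoll-Paque and cultured in complete RPMI 1640 (10% heat-inactivated FCS, 1.5 million cells/mL) with sterile-filtered dendrimer at the final concentration. By flow cytometry (LSR-II), monocytes were selected on scatter morphology, and the read-out was an increase in cell size and granularity.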

A short description of data set [8]: Solubility in water. It counts as physicochemical. The following applies: buffer.
For data set [9], the system named is PBMC. Description: Activation of human PBMC assessed as down-regulation of HLA-DR expression by flow cytometry. The data set is classed as functional, cell-based. The gist of the method: as §1
The test system of data set [10] is PBMC. Description: Activation of human PBMC assessed as down-regulation of HLA-DR expression after 4 days by flow cytometry. The data set is classed as functional, cell-based. The gist of the method:
as §1

The test system of data set [11] is PBMC. Description: Activation of human PBMC assessed as down-regulation of CD14 expression after 4 days by flow cytometry. The data set is classed as functional, cell-based. The gist of the method:
as §1

Among the data in ChEMBL document CHEMBL1151854, “Dendrimers ended by non-symmetrical azadiphosphonate groups: synthesis and immunological properties” (Bioorg Med Chem Lett, 2009) are Activity and solubility values, retold here.

The source made the active and inactive calls. No cut-off for these calls is given here.

As for `CCCCN(CP(=O)([O-])O)C(c1ccc(OP(=S)(Oc2ccc(C(N(CCCC)CP(=O)([O-])O)P(=O)([O-])O)cc2)N(C)/N=C/c2ccc(OP3(Oc4ccc(/C=N/N(C)P(=S)(Oc5ccc(C(N(CCCC)CP(=O)([O-])O)P(=O)([O-])O)cc5)Oc5ccc(C(N(CCCC)CP(=O)([O-])O)P(=O)([O-])O)cc5)cc4)=NP(Oc4ccc(/C=N/N(C)P(=S)(Oc5ccc(C(N(CCCC)CP(=O)([O-])O)P(=O)([O-])O)cc5)Oc5ccc(C(N(CCCC)CP(=O)([O-])O)P(=O)([O-])O)cc5)cc4)(Oc4ccc(/C=N/N(C)P(=S)(Oc5ccc(C(N(CCCC)CP(=O)([O-])O)P(=O)([O-])O)cc5)Oc5ccc(C(N(CCCC)CP(=O)([O-])O)P(=O)([O-])O)cc5)cc4)=NP(Oc4ccc(/C=N/N(C)P(=S)(Oc5ccc(C(N(CCCC)CP(=O)([O-])O)P(=O)([O-])O)cc5)Oc5ccc(C(N(CCCC)CP(=O)([O-])O)P(=O)([O-])O)cc5)cc4)(Oc4ccc(/C=N/N(C)P(=S)(Oc5ccc(C(N(CCCC)CP(=O)([O-])O)P(=O)([O-])O)cc5)Oc5ccc(C(N(CCCC)CP(=O)([O-])O)P(=O)([O-])O)cc5)cc4)=N3)cc2)cc1)P(=O)([O-])O.[Na+].[Na+].[Na+].[Na+].[Na+].[Na+].[Na+].[Na+].[Na+].[Na+].[Na+].[Na+].[Na+].[Na+].[Na+].[Na+].[Na+].[Na+].[Na+].[Na+].[Na+].[Na+].[Na+].[Na+]` (stereo not drawn), the outcome with PBMC [1], in the data set on PBMC [2], in the data set with PBMC [3], in the data set with PBMC [5], with PBMC [6] and in the data set on PBMC [7] was Active. In addition, the result with PBMC [9] was Active. The Activity entry with PBMC [4] is given as “Toxic”. Moreover, in data set [8], the solubility result is “Soluble”.
Turning to `C=CCN(CP(=O)([O-])O)C(c1ccc(OP(=S)(Oc2ccc(C(N(CC=C)CP(=O)([O-])O)P(=O)([O-])O)cc2)N(C)/N=C/c2ccc(OP3(Oc4ccc(/C=N/N(C)P(=S)(Oc5ccc(C(N(CC=C)CP(=O)([O-])O)P(=O)([O-])O)cc5)Oc5ccc(C(N(CC=C)CP(=O)([O-])O)P(=O)([O-])O)cc5)cc4)=NP(Oc4ccc(/C=N/N(C)P(=S)(Oc5ccc(C(N(CC=C)CP(=O)([O-])O)P(=O)([O-])O)cc5)Oc5ccc(C(N(CC=C)CP(=O)([O-])O)P(=O)([O-])O)cc5)cc4)(Oc4ccc(/C=N/N(C)P(=S)(Oc5ccc(C(N(CC=C)CP(=O)([O-])O)P(=O)([O-])O)cc5)Oc5ccc(C(N(CC=C)CP(=O)([O-])O)P(=O)([O-])O)cc5)cc4)=NP(Oc4ccc(/C=N/N(C)P(=S)(Oc5ccc(C(N(CC=C)CP(=O)([O-])O)P(=O)([O-])O)cc5)Oc5ccc(C(N(CC=C)CP(=O)([O-])O)P(=O)([O-])O)cc5)cc4)(Oc4ccc(/C=N/N(C)P(=S)(Oc5ccc(C(N(CC=C)CP(=O)([O-])O)P(=O)([O-])O)cc5)Oc5ccc(C(N(CC=C)CP(=O)([O-])O)P(=O)([O-])O)cc5)cc4)=N3)cc2)cc1)P(=O)([O-])O.[Na+].[Na+].[Na+].[Na+].[Na+].[Na+].[Na+].[Na+].[Na+].[Na+].[Na+].[Na+].[Na+].[Na+].[Na+].[Na+].[Na+].[Na+].[Na+].[Na+].[Na+].[Na+].[Na+].[Na+]` (stereo not drawn), the result in the data set with PBMC [1], in the data set on PBMC [2], with PBMC [3], in the data set with PBMC [5], in the data set with PBMC [6] and in the data set with PBMC [7] was Active. Moreover, the result in the data set with PBMC [9] was Active. The Activity result with PBMC [10] and in the data set on PBMC [11] was “Dose-dependent effect” each time. For the same compound, the solubility result in [8] is given as “Soluble”.
Take `CN(CP(=O)(O)O)C(c1ccc(OP(=S)(Oc2ccc(C(N(C)CP(=O)(O)O)P(=O)(O)O)cc2)N(C)/N=C/c2ccc(OP3(Oc4ccc(/C=N/N(C)P(=S)(Oc5ccc(C(N(C)CP(=O)(O)O)P(=O)(O)O)cc5)Oc5ccc(C(N(C)CP(=O)(O)O)P(=O)(O)O)cc5)cc4)=NP(Oc4ccc(/C=N/N(C)P(=S)(Oc5ccc(C(N(C)CP(=O)(O)O)P(=O)(O)O)cc5)Oc5ccc(C(N(C)CP(=O)(O)O)P(=O)(O)O)cc5)cc4)(Oc4ccc(/C=N/N(C)P(=S)(Oc5ccc(C(N(C)CP(=O)(O)O)P(=O)(O)O)cc5)Oc5ccc(C(N(C)CP(=O)(O)O)P(=O)(O)O)cc5)cc4)=NP(Oc4ccc(/C=N/N(C)P(=S)(Oc5ccc(C(N(C)CP(=O)(O)O)P(=O)(O)O)cc5)Oc5ccc(C(N(C)CP(=O)(O)O)P(=O)(O)O)cc5)cc4)(Oc4ccc(/C=N/N(C)P(=S)(Oc5ccc(C(N(C)CP(=O)(O)O)P(=O)(O)O)cc5)Oc5ccc(C(N(C)CP(=O)(O)O)P(=O)(O)O)cc5)cc4)=N3)cc2)cc1)P(=O)(O)O` (stereo not drawn): the result in the data set with PBMC [1], in the data set on PBMC [2], with PBMC [3] and with PBMC [6] was Active.
